The text below walks through data of ChEMBL document CHEMBL3526090, “Pharmacokinetic mechanism involved in the prolonged high retention of laninamivir in mouse respiratory tissues after intranasal administration of its prodrug laninamivir octanoate” (Drug Metab Dispos, 2013).

Each structure is given as a SMILES string. In brackets after ≈: the same amount, converted by molar mass.

The nature of data set [1]: Drug uptake in bronchi of BALB/cAnNCrlCrlj mouse at 0.5 umol/kg administered intranasally measured at 0.25 hrs by microautoradiographic analysis. Format: ADME, BALB/cAnNCrlCr, Bronchus. The conditions noted are these: in vivo, inhaled_or_intranasal.
For data set [2], the system named is Lung. Kind of data set: Drug uptake in lung of BALB/cAnNCrlCrlj mouse at 0.5 umol/kg administered intranasally measured at 0.25 hrs by microautoradiographic analysis. Format: ADME, tissue-based, BALB/cAnNCrlCr. The conditions noted are these: in vivo, inhaled_or_intranasal.
Data set [3] in a line: Drug uptake in BALB/cAnNCrlCrlj mouse ciliated columnar epithelial cells at 0.5 umol/kg administered intranasally measured at 24 hrs by microautoradiographic analysis. The conditions noted are these: in vivo, inhaled_or_intranasal. Format: ADME, cell-based, BALB/cAnNCrlCr, Epithelial cell.
Data set [4] in a line: Drug uptake in BALB/cAnNCrlCrlj mouse Goblet cells at 0.5 umol/kg administered intranasally measured at 24 hrs by microautoradiographic analysis. Format: ADME, BALB/cAnNCrlCr. The conditions noted are these: in vivo, inhaled_or_intranasal.
Data set [5] in a line: Drug uptake in BALB/cAnNCrlCrlj mouse bronchial gland at 0.5 umol/kg administered intranasally measured at 24 hrs by microautoradiographic analysis. It counts as ADME, BALB/cAnNCrlCr. The conditions noted are these: in vivo, inhaled_or_intranasal.
Data set [6] can be described thus: Drug uptake in BALB/cAnNCrlCrlj mouse cuboidal epithelial cells at 0.5 umol/kg administered intranasally measured at 24 hrs by microautoradiographic analysis. Format: ADME, cell-based, BALB/cAnNCrlCr, Epithelial cell. The conditions noted are these: in vivo, inhaled_or_intranasal.
A short description of data set [7]: Drug uptake in BALB/cAnNCrlCrlj mouse terminal bronchiole at 0.5 umol/kg administered intranasally measured at 24 hrs by microautoradiographic analysis. The conditions noted are these: in vivo, inhaled_or_intranasal. It counts as ADME, tissue-based, BALB/cAnNCrlCr.
Data set [8] in a line: Drug uptake in BALB/cAnNCrlCrlj mouse alveolar bronchiole at 0.5 umol/kg administered intranasally measured at 24 hrs by microautoradiographic analysis. Format: ADME, BALB/cAnNCrlCr. The conditions noted are these: in vivo, inhaled_or_intranasal.
Data set [9] can be described thus: Drug uptake in BALB/cAnNCrlCrlj mouse pulmonary alveoli at 0.5 umol/kg administered intranasally measured at 24 hrs by microautoradiographic analysis. It counts as ADME, BALB/cAnNCrlCr. The conditions noted are these: in vivo, inhaled_or_intranasal.
A further data set deals with Blood. Kind of data set: Drug uptake in BALB/cAnNCrlCrlj mouse pulmonary arterial blood at 0.5 umol/kg administered intranasally measured at 24 hrs by microautoradiographic analysis. It counts as ADME, tissue-based, BALB/cAnNCrlCr. The conditions noted are these: in vivo, inhaled_or_intranasal.
Data set [10] is described as follows: Cmax in BALB/cAnNCrlCrlj mouse epithelial lining fluid at 0.5 umol/kg administered intranasally. Format: ADME, tissue-based. Also noted: dose 0.5 umol/kg, route nasal. The conditions noted are these: inhaled or intranasal. An outline of the steps: (§1)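 Female BALB/c mice (7 weeks old) received a single intranasal dose of 0.5 μmol/kg at 2.5 ml/kg, with N=3–4 per time point up to 24 h. Plasma, BAL fluid (3 × 1 ml PBS pH 7.4) and lung homogenate were taken, and AEBSF was added to a final 5 mM. LO and laninamivir were measured by LC-MS/MS. ELF levels were corrected using the urea ratio between plasma and BAL. Non-compartmental analysis on mean concentrations gave Cmax/Tmax by observation, t1/2 from ≥3 terminal log points, and AUClast by the trapezoidal method.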

The subject of data set [11] is Lung. Kind of data set: Cmax in BALB/cAnNCrlCrlj mouse lung at 0.5 umol/kg administered intranasally. It counts as ADME. Set-up: dose 0.5 umol/kg, route nasal. The conditions noted are these: in vivo, inhaled_or_intranasal. An outline of the steps: as §1
Data set [12] in a line: Cmax in BALB/cAnNCrlCrlj mouse plasma at 0.5 umol/kg administered intranasally. It counts as ADME, cell-free. The conditions noted are these: inhaled or intranasal. Set-up: dose 0.5 umol/kg, route nasal. An outline of the steps: as §1
Data set [13] is described as follows: Tmax in BALB/cAnNCrlCrlj mouse epithelial lining fluid at 0.5 umol/kg administered intranasally. It counts as ADME, tissue-based. The conditions noted are these: inhaled or intranasal. An outline of the steps: as §1
Data set [14] can be described thus: Tmax in BALB/cAnNCrlCrlj mouse lung at 0.5 umol/kg administered intranasally. It counts as ADME. The conditions noted are these: inhaled or intranasal. An outline of the steps:
as §1

Data set [15] in a line: Tmax in BALB/cAnNCrlCrlj mouse plasma at 0.5 umol/kg administered intranasally. Format: ADME, cell-free. The conditions noted are these: inhaled or intranasal. In short, it runs like this:
as §1

Data set [16] can be described thus: Elimination half life in BALB/cAnNCrlCrlj mouse epithelial lining fluid at 0.5 umol/kg administered intranasally. It counts as ADME, tissue-based. The conditions noted are these: in vivo, inhaled_or_intranasal. An outline of the steps: as §1
Data set [17] has as its system Lung. Kind of data set: Elimination half life in BALB/cAnNCrlCrlj mouse lung at 0.5 umol/kg administered intranasally. Format: ADME, tissue-based. The conditions noted are these: in vivo, inhaled_or_intranasal. An outline of the steps:
as §1

Data set [18] is described as follows: Elimination half life in BALB/cAnNCrlCrlj mouse plasma at 0.5 umol/kg administered intranasally. It counts as ADME, cell-free. The conditions noted are these: inhaled or intranasal, read-out: beta t1/2 (converted). An outline of the steps: as §1
Data set [19] in a line: AUClast in BALB/cAnNCrlCrlj mouse epithelial lining fluid at 0.5 umol/kg administered intranasally. It counts as ADME, tissue-based. Set-up: dose 0.5 umol/kg, route nasal, time 0 - last. The conditions noted are these: inhaled or intranasal. An outline of the steps:
as §1

Data set [20] relates to Lung. Kind of data set: AUClast in BALB/cAnNCrlCrlj mouse lung at 0.5 umol/kg administered intranasally. It counts as ADME. The conditions noted are these: in vivo, inhaled_or_intranasal. An outline of the steps:
as §1

Data set [21] can be described thus: AUClast in BALB/cAnNCrlCrlj mouse plasma at 0.5 umol/kg administered intranasally. It counts as ADME, cell-free. The conditions noted are these: inhaled or intranasal. Also noted: dose 0.5 umol/kg, time 0 - last, route nasal. An outline of the steps: as §1
Data set [22] is described as follows: Drug uptake in BALB/cAnNCrlCrlj mouse epithelial lining fluid at 0.5 umol/kg administered intranasally measured at 4 hrs by LC-MS/MS analysis. Format: ADME, tissue-based. The conditions noted are these: inhaled or intranasal, read-out: Drug uptake. An outline of the steps: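 Female BALB/c mice were dosed intranasally at 0.5 μmol/kg (2.5 ml/kg), N=3–4 per time point. At each sampling time, blood was taken by cardiac puncture, BAL was done with 3 × 1 ml PBS, and lungs were homogenized in 50% acetonitrile. LO and laninamivir were quantified by LC-MS/MS, calibrated over 1–100 ng/ml and 0.5–100 ng/ml respectively. ELF concentration was calculated as CBAL × (urea in plasma / urea in BAL).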

Data set [23] is described as follows: Drug uptake in primary cultured BALB/c mouse airway epithelial cells at 50 uM measured up to 90 mins by LC-MS/MS analysis. Format: ADME, cell-based. The conditions noted are these: epithelial cell. In short, it runs like this: (§2)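 Primary airway epithelial cells from BALB/c mice were obtained by collagenase digestion and negative immunomagnetic selection, then grown to confluence on collagen I. Cells were pre-incubated 30 min in serum-free F-12K. For the time course they were exposed to 50 μM LO for up to 120 min; for concentration dependence, to 10–1000 μM LO for 60 min, at 37°C. After ice-cold PBS washes and Triton lysis, intracellular LO and laninamivir were measured by LC-MS/MS and normalized to Lowry protein, in triplicate.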

The nature of data set [24]: Prodrug activation in primary cultured BALB/c mouse airway epithelial cells assessed as formation of laninamivir at 50 uM measured up to 60 to 90 mins by LC-MS/MS analysis. Format: cell-based. The conditions noted are these: epithelial cell. An outline of the steps: as §2
Data set [25] is described as follows: Prodrug activation in primary cultured BALB/c mouse airway epithelial cells assessed as formation of laninamivir measured at 60 mins by LC-MS/MS analysis. Format: cell-based. The conditions noted are these: epithelial cell, 1 h. An outline of the steps:
as §2

Data set [26] can be described thus: Prodrug activation in primary cultured BALB/c mouse airway epithelial cells assessed as formation of laninamivir measured at 50 uM measured at 24 hrs by LC-MS/MS analysis. Format: cell-based. The conditions noted are these: epithelial cell. In short, it runs like this: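 Confluent primary BALB/c airway epithelial cells were loaded with 50 μM LO for 60 min and then washed. They were then incubated in drug-free medium at 37°C for up to 24 h, with the medium fully replaced at each sampling point. Cells were washed with ice-cold PBS and lysed. LO and laninamivir in medium and cells were measured by LC-MS/MS and normalized to Lowry protein, in triplicate. Release and hydrolysis rate constants were obtained by first-order compartmental modelling.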

A short description of data set [27]: Lipophilicity, log D of the compound at pH 7.4. The conditions noted are these: buffer. It counts as physicochemical.
The nature of data set [28]: Aqueous solubility of the compound. Format: physicochemical. The conditions noted are these: buffer.

In the case of `CCCCCCCC(=O)OC[C@@H](O)[C@@H](OC)[C@@H]1OC(C(=O)O)=C[C@H](N[14C](=N)N)[C@H]1NC(C)=O`, the Drug uptake result (in [1]; in the data set on Lung [2]; in [3]; in [4]; in [5]; in [6]) was “Active” throughout. Moreover, the Drug uptake result (in [7]; in data set [8]; in [9]; in the data set with Blood) was “Active” each time.

Usually Tmax stands for the time from dosing to the highest level. A word on the AUC(0-t): it is exposure summed from dosing to a finite time, without extrapolation to infinity. Low values mean low exposure, high ones high exposure. As usually defined, the logD is lipophilicity at a set pH, counting ionised and neutral species. A high value points to a more lipophilic compound. By solubility is commonly meant how much of the substance goes into solution per volume. Take `CCCCCCCC(=O)OC[C@@H](O)[C@@H](OC)[C@@H]1OC(C(=O)O)=C[C@H](NC(=N)N)[C@H]1NC(C)=O` [LANINAMIVIR OCTANOATE]: the Cmax was determined as 20400 nM in [10], 1760 pmol/g in the data set on Lung [11] and 242 nM in [12]. Besides, the Tmax in data set [13] was 1.98 min; in [14], 30 min; in data set [15], 30 min. The results for the “beta t1/2” value (in data set [16]; in the data set with Lung [17]) were 66 min and 78 min, respectively. The half-life in data set [18] was 36 min. Moreover, the values for the exposure AUC(0-t) in data set [19] and in [21] were 23.6 µM·h and 0.323 µM·h, respectively. Also, the AUClast in the data set on Lung [20] came out at 4480 pmol·h/g. In [22], the concentration at 4 h came to 348 nM. For the same compound, the Drug uptake result in data set [23] is “Active”. Further, the values for the Drug metabolism result in data set [24], in data set [25] and in data set [26] were “metabolite_detected”, “Dose-dependent effect” and “metabolite_detected”, respectively. For the same compound, in data set [27], the logD was -0.01. Also, the solubility in data set [28] came out at 1270 µM (≈ 600 µg/mL).
